In PMC2118488 (The Journal of Experimental Medicine, 2007):
Ends that are not written are not given here. ABA = azidobenzoic acid, photoreactive group linked to the lysine of the peptide

How the values were obtained:
T1 thymocytes = assay: Fetal thymic organ culture; format: cell-based, mouse; conditions: high concentrations (100 μM shown in Fig. 1 D)
How it was run: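 E15 fetal thymi from T1 β2m−/− Rag−/− TCR transgenic mice were cultured 7 d without peptide or with 1 μM exogenous peptide, with 0.2 μM and 100 μM also shown for two variants. Cells were stained for CD4, CD8α and/or CD8β and read by flow cytometry.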

H-2K^d = H-2K^d (Mus musculus, UniProt P01902); assay: Peptide binding to H-2K^d; conditions: unpublished data
Sequence of H-2K^d (P01887 21-119): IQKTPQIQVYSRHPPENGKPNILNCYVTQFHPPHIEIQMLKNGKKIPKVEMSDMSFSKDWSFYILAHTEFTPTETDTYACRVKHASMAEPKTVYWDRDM
Sequence of H-2K^d (P01902 22-368): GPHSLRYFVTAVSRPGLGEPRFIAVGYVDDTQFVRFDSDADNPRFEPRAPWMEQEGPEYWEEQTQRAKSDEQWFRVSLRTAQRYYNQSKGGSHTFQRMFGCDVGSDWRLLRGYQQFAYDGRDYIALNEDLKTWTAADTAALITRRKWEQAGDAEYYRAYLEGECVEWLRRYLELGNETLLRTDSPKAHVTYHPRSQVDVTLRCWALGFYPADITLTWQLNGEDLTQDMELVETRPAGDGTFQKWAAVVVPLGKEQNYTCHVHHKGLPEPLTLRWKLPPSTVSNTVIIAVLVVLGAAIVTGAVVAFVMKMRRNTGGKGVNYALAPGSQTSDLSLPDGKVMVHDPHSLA

S14 thymocytes = assay: Fetal thymic organ culture; format: cell-based, mouse; conditions: S14 TCR transgenic FTOC
How it was run: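 Fetal thymi (E15) from Rag−/− β2m−/− S14 TCR transgenic mice were cultured for 7 d with peptide variants. Thymocytes were stained for CD4, CD8α and/or CD8β and analysed by flow cytometry.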

Row | Substance | Selection outcome in FTOC at high peptide concentrations (T1 thymocytes) | Affinity for H-2K^d relative to 4P (H-2K^d) | Selecting potential in FTOC (S14 thymocytes)
1 | 4S: variant of SYIPSAEK(ABA)I with proline at position 4 replaced by serine (SYISSAEK(ABA)I) | could induce negative selection |  | 
2 | 4A: variant of SYIPSAEK(ABA)I with proline at position 4 replaced by alanine (SYIASAEK(ABA)I) | could induce negative selection |  | 
3 | 4L: variant of SYIPSAEK(ABA)I with proline at position 4 replaced by leucine (SYILSAEK(ABA)I) |  | fivefold lower affinity than 4P | threshold ligand
